Assay results from ChEMBL document CHEMBL1145845, “Acetogenins as selective inhibitors of the human ovarian 1A9 tumor cell line” (2003).
Converted amounts (≈) assume the structure as drawn. The source made the active and inactive calls.

What was measured:
1A9 = assay: Effective dose required for inhibitory activity against 1A9 human tumor cell line.; assay type: functional; conditions: read-out: ED50 (the source's name)
Method in brief: (§1)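 Human tumor lines were grown in RPMI-1640 with 25 mM HEPES, 0.25% sodium bicarbonate, 10% FBS and 100 µg/mL kanamycin. KB-VIN is a vincristine-resistant KB subline, and PTX10 is a 1A9 subline with mutated β-tubulin. Trypsinized cells (1500–7500/well) got compound from DMSO stock for 3 days continuous. Cells were fixed with cold 50% TCA, stained with 0.4% SRB, and read at 562 nm. ED50 is the 50% growth-reduction concentration; not active means ≤5% inhibition at the top concentration.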

A549 = assay: Effective dose required for inhibitory activity against A549 human tumor cell line.; assay type: functional; conditions: read-out: ED50 (the source's name); method in brief: as §1
CAKI-1 [1] = assay: Effective dose required for inhibitory activity against CAK1 human tumor cell line; assay type: functional; conditions: read-out: ED50 (the source's name); method in brief: as §1
HOS [2] = assay: Effective dose required for inhibitory activity against HOS human tumor cell line.; assay type: functional; conditions: read-out: ED50 (the source's name); method in brief: as §1
HCT-8 = assay: Effective dose required for inhibitory activity against HCT-8 human tumor cell line.; assay type: functional; conditions: read-out: ED50 (the source's name); method in brief: as §1
KB [3] = assay: Effective dose required for inhibitory activity against KB human tumor cell line.; assay type: functional; conditions: read-out: ED50 (the source's name); method in brief: as §1
KB [4] = assay: Effective dose required for inhibitory activity against KB-VIN human tumor cell line.; assay type: functional; conditions: read-out: ED50 (the source's name); method in brief: as §1
MCF7 [5] = assay: Percent inhibition against MCF-7 human tumor cell line at <5 ug/mL; assay type: functional
PC-3 = assay: Effective dose required for inhibitory activity against PC-3 human tumor cell line.; assay type: functional; conditions: read-out: ED50 (the source's name); method in brief: as §1
1A9/ptx-10 [6] = assay: Effective dose required for inhibitory activity against PTX10 human tumor cell line; assay type: functional; conditions: read-out: ED50 (the source's name); method in brief: as §1
SK-MEL-2 = assay: Effective dose required for inhibitory activity against SK-MEL-2 human tumor cell line.; assay type: functional; conditions: read-out: ED50 (the source's name); method in brief: as §1
MCF7 [7] = assay: Effective dose required for inhibitory activity against MCF-7 human tumor cell line.; assay type: functional; conditions: read-out: ED50 (the source's name); method in brief: as §1
1A9/ptx-10 [8] = assay: Percent inhibition against PTX10 human tumor cell line at >10 ug/mL; assay type: functional
CAKI-1 [9] = assay: Effective dose required for inhibitory activity against CAK1 human tumor cell line; Not active; assay type: functional, cell-based; method in brief: as §1
HOS [10] = assay: Effective dose required for inhibitory activity against HOS human tumor cell line; Not active; assay type: functional, cell-based; method in brief: as §1

| SMILES | EC50 (1A9) | EC50 (A549) | EC50 (CAKI-1 [1]) | EC50 (HOS [2]) | EC50 (HCT-8) | EC50 (KB [3]) | EC50 (KB [4]) | Inhibition (MCF7 [5]) | EC50 (PC-3) | EC50 (1A9/ptx-10 [6]) | EC50 (SK-MEL-2) | EC50 (MCF7 [7]) | Inhibition (1A9/ptx-10 [8]) | NA (CAKI-1 [9]) | NA (HOS [10]) |
| --- | --- | --- | --- | --- | --- | --- | --- | --- | --- | --- | --- | --- | --- | --- | --- |
| CCCCCCCCCCCC[C@@H](O)[C@H]1CC[C@H]([C@H](O)CCCCCC(O)CCCC[C@@H](O)CC2=C[C@H](C)OC2=O)O1 (stereo not given in full) | 500 ng/mL (≈ 0.838 µM) | 12 µg/mL (≈ 20.1 µM) | 16.3 µg/mL (≈ 27.3 µM) | 13.1 µg/mL (≈ 21.9 µM) | 14.2 µg/mL (≈ 23.8 µM) | 11.8 µg/mL (≈ 19.8 µM) | 17 µg/mL (≈ 28.5 µM) | 57% | 7.8 µg/mL (≈ 13.1 µM) | 9.3 µg/mL (≈ 15.6 µM) | 13.1 µg/mL (≈ 21.9 µM) | – | – | – | – |
| CCCCCCCCCCCCCC[C@@H](O)[C@H]1CC[C@H]([C@H](O)CCCCC(O)CCCCCC(O)CC2=C[C@H](C)OC2=O)O1 (stereo not given in full) | 500 ng/mL (≈ 0.8 µM) | 11.5 µg/mL (≈ 18.4 µM) | 16 µg/mL (≈ 25.6 µM) | 13.6 µg/mL (≈ 21.8 µM) | 12.7 µg/mL (≈ 20.3 µM) | 9 µg/mL (≈ 14.4 µM) | 13.3 µg/mL (≈ 21.3 µM) | – | 12.2 µg/mL (≈ 19.5 µM) | 7.2 µg/mL (≈ 11.5 µM) | 15 µg/mL (≈ 24 µM) | 5.6 µg/mL (≈ 8.96 µM) | – | – | – |
| CCCCCCCCCCCC[C@@H](O)[C@H]1CC[C@H]([C@H](O)CCCCC(O)CCCCCCCC2=C[C@H](C)OC2=O)O1 (stereo not given in full) | 100 ng/mL (≈ 0.172 µM) | 9.8 µg/mL (≈ 16.9 µM) | 13.9 µg/mL (≈ 23.9 µM) | 9.8 µg/mL (≈ 16.9 µM) | 10.8 µg/mL (≈ 18.6 µM) | 7.6 µg/mL (≈ 13.1 µM) | 12.5 µg/mL (≈ 21.5 µM) | 55% | 8.1 µg/mL (≈ 13.9 µM) | 5 µg/mL (≈ 8.61 µM) | 14.2 µg/mL (≈ 24.4 µM) | – | – | – | – |
| CCCCCCCCCCCC[C@@H](O)[C@H]1CC[C@@H]([C@@H](O)CCCCCCC(O)CCCCC[C@@H](O)CC2=C[C@H](C)OC2=O)O1 (stereo not given in full) | 80 ng/mL (≈ 0.128 µM) | 14.5 µg/mL (≈ 23.2 µM) | 17.3 µg/mL (≈ 27.7 µM) | 15 µg/mL (≈ 24 µM) | 15 µg/mL (≈ 24 µM) | 10.8 µg/mL (≈ 17.3 µM) | 14 µg/mL (≈ 22.4 µM) | – | 14 µg/mL (≈ 22.4 µM) | 8.7 µg/mL (≈ 13.9 µM) | 15.1 µg/mL (≈ 24.2 µM) | 6.6 µg/mL (≈ 10.6 µM) | – | – | – |
| CCCCCCCCCC[C@H](O)[C@H]1CC[C@H]([C@H]2CC[C@H]([C@H](O)CCCCCCCC[C@@H](O)CC3=C[C@H](C)OC3=O)O2)O1 [MOLVIZARIN] | 0.005 ng/mL (≈ 8.41e-06 µM) | 12.9 µg/mL (≈ 21.7 µM) | 16.4 µg/mL (≈ 27.6 µM) | 9.9 µg/mL (≈ 16.6 µM) | 14.9 µg/mL (≈ 25 µM) | 10 µg/mL (≈ 16.8 µM) | 13.9 µg/mL (≈ 23.4 µM) | – | 12.9 µg/mL (≈ 21.7 µM) | 8.7 µg/mL (≈ 14.6 µM) | 16.4 µg/mL (≈ 27.6 µM) | 7.7 µg/mL (≈ 12.9 µM) | – | – | – |
| CC(=O)O[C@H]1C(=O)[C@@]2(C)[C@H]([C@H](OC(=O)c3ccccc3)[C@]3(O)C[C@H](OC(=O)[C@H](O)[C@@H](NC(=O)c4ccccc4)c4ccccc4)C(C)=C1C3(C)C)[C@]1(OC(C)=O)CO[C@@H]1C[C@@H]2O [PACLITAXEL] | 2 ng/mL (≈ 0.00234 µM) | 0.005 µg/mL (≈ 0.00586 µM) | – | – | 0.011 µg/mL (≈ 0.0129 µM) | 0.001 µg/mL (≈ 0.00117 µM) | – | – | – | 0.041 µg/mL (≈ 0.048 µM) | – | – | – | – | – |
| CCCCCCCC(O)C(O)CCCC[C@@H](O)[C@H]1CC[C@H](CCCCCCCCCCCCC2=C[C@H](C)OC2=O)O1 (stereo not given in full) | 770 ng/mL (≈ 1.33 µM) | > 20 µg/mL | > 20 µg/mL | > 20 µg/mL | > 20 µg/mL | 15.1 µg/mL (≈ 26 µM) | > 20 µg/mL | – | 17.5 µg/mL (≈ 30.1 µM) | – | 17.5 µg/mL (≈ 30.1 µM) | 10.5 µg/mL (≈ 18.1 µM) | 37% | – | – |
| CCCCCCCCCCCC[C@@H](O)[C@H]1CC[C@@H]([C@@H](O)CCCCC(=O)CCCCCCCC2=C[C@H](C)OC2=O)O1 [COROSSOLONE] | 820 ng/mL (≈ 1.42 µM) | 19 µg/mL (≈ 32.8 µM) | > 20 µg/mL | > 20 µg/mL | > 20 µg/mL | 18 µg/mL (≈ 31.1 µM) | > 20 µg/mL | – | 13.5 µg/mL (≈ 23.3 µM) | – | 18.8 µg/mL (≈ 32.5 µM) | 7.9 µg/mL (≈ 13.6 µM) | 37% | – | – |
| CCCCCCCC(O)C(O)CC[C@H](O)[C@@H]1CC[C@@H](CCCCCCCCCC[C@H](O)CC2=C[C@H](C)OC2=O)O1 (stereo not given in full) | 680 ng/mL (≈ 1.2 µM) | > 20 µg/mL | > 20 µg/mL | > 20 µg/mL | > 20 µg/mL | 18 µg/mL (≈ 31.6 µM) | > 20 µg/mL | – | > 20 µg/mL | – | > 20 µg/mL | 15.5 µg/mL (≈ 27.2 µM) | 27% | – | – |
| CCCCCCCCCCCC[C@@H](O)[C@H]1CC[C@H]([C@H](O)CCCCC(=O)CCCCC[C@@H](O)CC2=C[C@H](C)OC2=O)O1 [ANNONACINONE] | 740 ng/mL (≈ 1.24 µM) | > 20 µg/mL | > 20 µg/mL | > 20 µg/mL | > 20 µg/mL | 18.3 µg/mL (≈ 30.8 µM) | > 20 µg/mL | – | > 20 µg/mL | – | > 20 µg/mL | 11.5 µg/mL (≈ 19.3 µM) | 36% | – | – |
| CCCCCCCCCCCC[C@@H](O)[C@H]1CC[C@H]([C@H](O)CCCCC(=O)CCCCCCCC2=C[C@H](C)OC2=O)O1 | 760 ng/mL (≈ 1.31 µM) | > 20 µg/mL | – | – | > 20 µg/mL | > 20 µg/mL | > 20 µg/mL | – | > 20 µg/mL | – | > 20 µg/mL | 9.5 µg/mL (≈ 16.4 µM) | 31% | inactive | inactive |
